Measured values from ChEMBL document CHEMBL4038313, “Expanding the Antiviral Spectrum of 3-Fluoro-2-(phosphonomethoxy)propyl Acyclic Nucleoside Phosphonates: Diamyl Aspartate Amidate Prodrugs” (J Med Chem, 2017).

Legend:
[1] = system: Human immunodeficiency virus 1; assay: Antiviral activity against tenofovir-resistant CXCR4-tropic HIV-1 NL4-3 harboring reverse transcriptase K65R mutant infected in human MT4 cells assessed as inhibition of viral replication inhibition of virus-induced cytopathic effect after 6 days by XTT dye based assay; type: functional, cell-based; conditions: Human immunodeficiency virus 1, NL4-3, MT4, 144 h
Procedure, shortened: (§1)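 MT-4 cells, 1 × 10^4 per well, given compound dilutions and wild-type NL4-3 or K65R NL4-3. Virus titred to give 85–95% cell killing at day 6. Incubated 6 days at 37 °C, 5% CO2. Viability read by XTT at 450/650 nm. EC50 from CPE reduction and toxicity from uninfected drug wells, by four-parameter fit. Fold change is K65R EC50 over wild-type EC50.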

[2] = system: Human immunodeficiency virus 1; assay: Selectivity ratio of EC50 for tenofovir-resistant CXCR4-tropic HIV-1 NL4-3 harboring reverse transcriptase K65R mutant infected in human MT4 cells to EC50 for CXCR4-tropic HIV-1 NL4-3 infected in human MT4 cells; type: functional; procedure, shortened: as §1
[3] = Cytotoxicity against human MT4 cells assessed as reduction in cell viability after 6 days by XTT tetrazolium dye-based assay; procedure, shortened: as §1
[4] = system: Human immunodeficiency virus 1; assay: Antiviral activity against CXCR4-tropic HIV-1 NL4-3 infected in human MT4 cells assessed as inhibition of virus-induced cytopathic effect after 6 days by XTT dye based assay; type: functional, cell-based; conditions: Human immunodeficiency virus 1, NL4-3, MT4, 144 h; procedure, shortened: as §1
Hepatitis B virus [5] = assay: Antiviral activity against HBV ayw1 infected in human HepG2(2.2.15) cells assessed as reduction in viral replication by measuring extracellular viral DNA copy number after 6 days by real-time qPCR method; type: functional, cell-based; conditions: ayw1, HepG2 2.2.15, 144 h
Procedure, shortened: (§2)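 HepG2.2.15 cells (two copies of HBV ayw1 genome), 1.5 × 10^4/well in DMEM with 2% FBS and 380 μg/mL G418. After 16–24 h, compound added in triplicate, medium with compound renewed at day 3. Supernatant collected at day 6, Pronase-treated, and extracellular HBV DNA measured by TaqMan qPCR (precore/core) against an HBV DNA standard curve. EC50/EC90 derived; CC50 by MTS uptake.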

[6] = Cytotoxicity against human HepG2.2.15 cells assessed as cell viability by tetrazolium dye uptake assay; type: cell-based, HepG2 2.2.15
Procedure, shortened: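 HepG2.2.15 cells (two integrated copies of HBV ayw1 genome) were seeded at 1.5 × 10^4 cells/well in DMEM with 2% FBS, 380 μg/mL G418, glutamine, antibiotics and nonessential amino acids. After 16−24 h, medium with various compound concentrations was added in triplicate and renewed on day 3. After 6 days of treatment, viability was read by MTS uptake and CC50 was calculated.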

[7] = Selectivity index, ratio of CC50 for HepG2.2.15 cells to EC50 for HBV ayw1 infected in human HepG2(2.2.15) cells assessed as reduction in viral replication by measuring extracellular viral DNA copy; procedure, shortened: as §2
Hepatitis B virus [8] = assay: Antiviral activity against HBV ayw1 infected in human HepG2(2.2.15) cells assessed as reduction in viral replication by measuring intracellular viral DNA copy number after 6 days byr by real-time qPCR assay; type: functional, cell-based; conditions: ayw1, HepG2 2.2.15, 144 h
Procedure, shortened: (§3)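 Run as the HepG2.2.15 6-day assay (triplicate compound, medium with compound renewed at day 3). At the end, total intracellular DNA was isolated from the cells and HBV DNA copy number measured by TaqMan qPCR. EC50/EC90 derived; SI is CC50/EC50.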

[9] = Selectivity index, ratio of CC50 for HepG2.2.15 cells to EC50 for HBV ayw1 infected in human HepG2(2.2.15) cells assessed as reduction in viral replication by measuring intracellular viral DNA copy; procedure, shortened: as §3
[10] = system: Human immunodeficiency virus 1; assay: Antiviral activity against CXCR4-tropic HIV-1 NL4-3 infected in human TZM-bl cells assessed as inhibition of virus-induced cytopathic effect preincubated with cells for 30 mins followed by viral infection measured after 48 hrs in presence of p-24 HIV-1 Ag by luciferase reporter gene assay; type: functional, cell-based; conditions: Human immunodeficiency virus 1, NL4-3, TZM-bl
Procedure, shortened: (§4)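 TZM-bl cells, 1 × 10^4 per well in DMEM with 10% FBS and 10 mM […], incubated 30 min at 37 °C with compound. Then HIV-1 NL4.3 (X4) or BaL (R5) added at 100 pg p24 Ag per well. After 48 h, cells lysed with luciferase substrate. Tat-induced luminescence read after 10 min dark incubation as a measure of replication.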

[11] = system: Human immunodeficiency virus 1; assay: Antiviral activity against CCR5 tropic HIV1 BaL infected in human TZM-bl cells assessed as inhibition of virus-induced cytopathic effect preincubated with cells for 30 mins followed by viral infection measured after 48 hrs in presence of p-24 HIV-1 Ag by luciferase reporter gene assay; type: functional, cell-based; conditions: Human immunodeficiency virus 1, BaL; procedure, shortened: as §4
[12] = Cytotoxicity against human TZM-bl cells assessed as cell viability by tetrazolium dye assay; type: cell-based
[13] = system: Human immunodeficiency virus 1; assay: (§5) Antiviral activity against CXCR4-tropic HIV-1 NL4-3 infected in human PHA-stimulated PBMC assessed as inhibition of viral replication by measuring reduction in p24 antigen production preincubated with cells for 30 mins followed by viral infection measured on day 10 post infection in presence of IL-2 by ELISA; type: functional; conditions: Human immunodeficiency virus 1, NL4-3
Procedure, shortened: (§6)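 PBMCs stimulated with 2 μg/mL PHA for 3 days at 37 °C, then 5 × 10^5 cells/ml preincubated 30 min at 37 °C with serial compound dilutions plus 2 ng/mL IL-2. Infected with 1500 pg/well HIV-1 BaL or 500 pg/well other isolates. IL-2 re-added on days 3 and 6. Supernatant p24 Ag measured by ELISA at day 10. EC50 is 50% inhibition of replication.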

[14] = system: Human immunodeficiency virus 1; assay: as §5, with “CCR5 tropic HIV1 BaL” for “CXCR4-tropic HIV-1 NL4-3”; type: functional; conditions: Human immunodeficiency virus 1, BaL; procedure, shortened: as §6
[15] = Cytotoxicity against human PHA-stimulated PBMC assessed as cell viability by tetrazolium dye assay; type: cell-based
[16] = Selectivity index, ratio of CC50 for human TZM-bl cells to EC50 for CXCR4-tropic HIV-1 NL4-3 infected in human TZM-bl cells; type: toxicity, cell-based; conditions: read-out: Ratio CC50/EC50
[17] = Selectivity index, ratio of CC50 for human TZM-bl cells to EC50 for CCR5 tropic HIV1 BaL infected in human TZM-bl cells; type: toxicity, cell-based; conditions: read-out: Ratio CC50/EC50
[18] = Selectivity index, ratio of CC50 for human PHA-stimulated PBMC to IC50 for CXCR4-tropic HIV-1 NL4-3 infected in human PHA-stimulated PBMC
[19] = Selectivity index, ratio of CC50 for human PHA-stimulated PBMCs to IC50 for CCR5 tropic HIV1 BaL infected in human PHA-stimulated PBMC
Human betaherpesvirus 5 [20] = assay: Antiviral activity against Human cytomegalovirus AD169 infected in HEL cells assessed as inhibition of virus-induced cytopathic effect; type: functional, cell-based; conditions: Human betaherpesvirus 5, AD169, HEL
Procedure, shortened: (§7)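 HEL fibroblast monolayers inoculated with 100 CCID50 HCMV (AD-169, Davis) or 20 PFU VZV (TK+ Oka, TK− 07-1). Adsorbed 1–2 h, inoculum removed, then incubated with compound dilutions. HCMV cytopathicity or VZV plaques scored once untreated infected controls reached completion. EC50 is 50% reduction. SI is CC50/EC50, and the potency ratio is the ratio of EC50s.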

Human betaherpesvirus 5 [21] = assay: Antiviral activity against HCMV Davis strain infected in HEL cells assessed as inhibition of virus-induced cytopathic effect; type: functional, cell-based; conditions: Human betaherpesvirus 5, Davis; procedure, shortened: as §7
Human alphaherpesvirus 3 [22] = assay: Antiviral activity against thymidine kinase expressing Varicella-Zoster virus Oka strain assessed as inhibition of plaque formation; type: functional; conditions: Human alphaherpesvirus 3, strain Oka vaccine; procedure, shortened: as §7
Human alphaherpesvirus 3 [23] = assay: Antiviral activity against thymidine kinase deficient Varicella-Zoster virus 07-1 infected in HEL cells assessed as inhibition of plaque formation; type: functional, cell-based; conditions: Human alphaherpesvirus 3, 07-1, HEL; procedure, shortened: as §7
[24] = Cytotoxic activity against HEL cells assessed as alteration of cell morphology after 3 days by microscopic method; type: cell-based; conditions: human
Procedure, shortened: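 HEL cells with compound; MCC is the lowest concentration giving microscopically detectable alteration of cell morphology.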

[25] = Cytotoxic activity against HEL cells assessed as reduction in cell proliferation after 3 days by coulter counting method; type: cell-based; conditions: human
Procedure, shortened: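 HEL cells seeded at 5 × 10^3/well, grown 24 h, then given compound for 3 days at 37 °C. Cell number counted by Coulter counter. CC50 is 50% reduction of proliferation relative to untreated controls, read from graphic plots.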

[26] = Half life in human plasma at 1 uM by HPLC-MS/MS method; type: ADME, cell-free
Procedure, shortened: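 Human plasma preincubated 10 min with pH 7.4 phosphate buffer at 37 °C. Compound added at final 1 μM and sampled at 0, 0.5, 1, 1.5 and 2 h into acetonitrile. Centrifuged and analysed by HPLC-MS/MS. t1/2 is the mean of two experiments.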

[27] = Half life in human liver microsomes at 0.1 uM in presence of NADPH by HPLC-MS/MS method; type: ADME, microsome
Procedure, shortened: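 Pooled human liver microsomes preincubated 10 min at 37 °C with an NADPH-regenerating system (1 mM NADP, 5 mM G6P, G6PDH) in pH 7.4 phosphate with 3 mM MgCl2 and 1 mM EDTA. Compound added at final 0.1 μM and sampled at 0–60 min into acetonitrile/methanol. Analysed by HPLC-MS/MS, mean of two experiments.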

[28] = Selectivity index, ratio of CC50 for human HEL cells to EC50 for HCMV AD-169 strain; procedure, shortened: as §7
[29] = Selectivity index, ratio of CC50 for human HEL cells to EC50 for HCMV Davis strain; procedure, shortened: as §7

| SMILES | EC50 [1] | Ratio EC50 [2] | CC50 at 144 h [3] | EC50 [4] | EC50 (Hepatitis B virus [5]) | EC90 (Hepatitis B virus [5]) | CC50 [6] | Ratio CC50/EC50 [7] | EC50 [10] | EC50 [11] | CC50 [12] | IC50 [13] | IC50 [14] | CC50 [15] | selectivity ratio [16] | selectivity ratio [17] | Ratio CC50/IC50 [18] | Ratio CC50/IC50 [19] | further results |
| --- | --- | --- | --- | --- | --- | --- | --- | --- | --- | --- | --- | --- | --- | --- | --- | --- | --- | --- | --- |
| Cc1cn([C@H]2C[C@H](N=[N+]=[N-])[C@@H](CO)O2)c(=O)[nH]c1=O [ZIDOVUDINE] | 5 nM | 1.3 | > 500 nM | 4 nM | – | – | – | – | – | – | – | – | – | – | – | – | – | – | – |
| C=C1[C@H](CO)[C@@H](O)C[C@@H]1n1cnc2c(=O)[nH]c(N)nc21.O [ENTECAVIR] | – | – | – | – | < 10 nM | > 1000 nM | > 1000 nM | >2381 | – | – | – | – | – | – | – | – | – | – | EC50 (Hepatitis B virus [8]): 0.35 nM; EC90 (Hepatitis B virus [8]): > 1000 nM; Ratio CC50/EC50 [9]: >2857 |
| C[C@H](Cn1cnc2c(N)ncnc21)OCP(=O)(O)O [TENOFOVIR ANHYDROUS] | 100 nM | >16.7 | > 20000 nM | < 60 nM | – | – | – | – | 4000 nM | 6910 nM | > 100000 nM | 380 nM | 1400 nM | > 25000 nM | > 25 | > 14 | >66 | >18 | – |
| CC(C)OC(=O)OCOP(=O)(CO[C@H](C)Cn1cnc2c(N)ncnc21)OCOC(=O)OC(C)C.O=C(O)/C=C/C(=O)O [TENOFOVIR DISOPROXIL FUMARATE] | 11300 nM | 2.3 | > 20000 nM | – | – | – | – | – | – | – | – | 80 nM | 220 nM | 14600 nM | – | – | 182 | 66 | – |
| CCCCCOC(=O)C[C@H](NP(=O)(CO[C@@H](CF)Cn1cnc2c(=O)[nH]c(N)nc21)Oc1ccccc1)C(=O)OCCCCC (stereo partly specified) | 80 nM | 8 | > 1000 nM | 10 nM | 20 nM | 620 nM | > 100000 nM | >5000 | 73 nM | 60 nM | > 100000 nM | 20 nM | 170 nM | 9310 nM | > 1370 | > 1670 | 466 | 55 | EC50 (Human betaherpesvirus 5 [20]): 4430 nM; EC50 (Human betaherpesvirus 5 [21]): 1980 nM; EC50 (Human alphaherpesvirus 3 [22]): 890 nM; EC50 (Human alphaherpesvirus 3 [23]): 110 nM; MCC at 72 h [24]: 153 µM; CC50 at 72 h [25]: 10200 nM; half-life at 1 µM [26]: 73 min; half-life at 0.1 µM [27]: 2 min; Ratio CC50/EC50 [28]: <10; Ratio CC50/EC50 [29]: <10 |
